# Sampled rows, rich in hits. Any-hit rate of the full collection: about 3.1%.
# KCNQ1 pot = potentiators or activators of KCNQ1 channel, primary screen, cell-based, thallium flux, high-throughput; Potassium voltage-gated channel subfamily KQT member 1 (Homo sapiens), P51787; CHO-K1 KCNQ1, thallium flux FluxOR fluorescence; hits give high values; 0.35% of 310,000 active; AID 2648, 2010; B-score at 10 µM;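 active means fluorescence ratio B-score, a plate-corrected score, at least three library SD, with initial intensity B-score within 5 SD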
# Target sequence (P51787 whole entry, looked up): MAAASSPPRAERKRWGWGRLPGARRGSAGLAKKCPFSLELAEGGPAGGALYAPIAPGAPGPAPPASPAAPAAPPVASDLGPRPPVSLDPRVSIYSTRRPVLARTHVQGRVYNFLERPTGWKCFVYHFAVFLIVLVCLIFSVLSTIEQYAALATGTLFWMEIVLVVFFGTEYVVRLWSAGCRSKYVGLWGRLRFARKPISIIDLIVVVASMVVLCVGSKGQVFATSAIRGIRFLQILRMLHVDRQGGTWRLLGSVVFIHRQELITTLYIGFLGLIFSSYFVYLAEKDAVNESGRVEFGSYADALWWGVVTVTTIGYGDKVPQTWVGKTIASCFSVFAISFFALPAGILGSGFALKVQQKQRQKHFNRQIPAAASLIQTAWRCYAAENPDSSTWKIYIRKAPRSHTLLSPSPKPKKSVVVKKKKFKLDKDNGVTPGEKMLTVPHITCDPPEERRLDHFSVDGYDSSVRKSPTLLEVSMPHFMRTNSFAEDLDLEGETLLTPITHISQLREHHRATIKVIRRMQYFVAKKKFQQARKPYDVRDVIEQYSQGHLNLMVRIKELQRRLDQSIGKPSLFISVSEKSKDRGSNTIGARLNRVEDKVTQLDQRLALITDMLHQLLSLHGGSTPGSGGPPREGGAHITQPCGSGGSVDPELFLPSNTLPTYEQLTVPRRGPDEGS
#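 Assay system: CHO-K1 cells stably expressing KCNQ1; Medium: assay buffer with matched DMSO; Also added: K+/Tl+ depolarizing stimulus; Dosing: single dose; Timing: dye 90 min, compound 20 min, room temperature; Measured by: kinetic FluxOR thallium fluorescence, 10-s 1-Hz baseline, 110-s post-stimulus read; Read-out: peak-minus-minimum fluorescence over initial fluorescence, negative-control normalized, B-scored.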
# hERG rescue = hERG rescue from dofetilide block, primary screen, cell-based, CHO-hERG, FluxOR thallium flux, dofetilide IC70; activation (rescue from dofetilide block), less the hit threshold, % at 10 µM; Voltage-gated inwardly rectifying potassium channel KCNH2 (Homo sapiens), Q12809; AID 1511, 2009; 0.51% of 310,000 active; dofetilide IC70 present;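 active means activation above the mean of controls blocked by dofetilide plus 5 SD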;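 further: thallium influx through hERG after potassium depolarization seen as dye fluorescence rise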
# KCNQ1 inh = inhibitors of human KCNQ1 channel, primary screen, cell-based, thallium flux, high-throughput | 1.3% of 310,000 active | Potassium voltage-gated channel subfamily KQT member 1 (Homo sapiens), P51787 | AID 2642, 2010 | CHO-K1 KCNQ1, FluxOR thallium flux fluorescence; hits give high values | B-score at 10 µM;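 active means compounds whose thallium flux B-score, printed positive for inhibition, exceeds three library SD while starting fluorescence stays within three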;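 further: channel opened by potassium depolarization with thallium stimulus after 20 min compound exposure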
# KCNK9 inh = KCNK9 potassium channel inhibitors, primary screen, HEK293 cells, thallium flux; 1.2% of 310,000 active; FluxOR thallium flux fluorescence; hits give low values; AID 488922, 2010; B-score at 10 µM;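 active means ratio B-score over 3 SD below the library mean, with starting fluorescence within 5 SD of its mean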;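 further: negative B-score means less thallium flux so channel inhibition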
# KCNK3 block = human KCNK3 channel inhibitors, primary screen, CHO cells, FluxOR thallium flux, B-score. Potassium channel subfamily K member 3 (Homo sapiens), O14649. FluxOR fluorescence; hits give low values. B-score at 10 µM. 0.84% of 340,000 active. AID 602410, 2012;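 active means B-score under library mean minus 4 SD, starting fluorescence ratio at most library mean plus 5 SD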;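 further: more negative B-score means stronger inhibition of thallium flux through KCNK3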
# Active calls of the source: *; i = inactive; / = no result shown.
SMILES,KCNQ1 pot,hERG rescue,KCNQ1 inh,KCNK9 inh,KCNK3 block
CCn1c(COc2cccc3ccccc23)nnc1SCC(=O)OC1CCCCC1,i,-32.4,10*,i,i
CCN(CC)C(=S)NC(=O)c1ccc(Cl)cc1Cl,17*,13.1*,i,i,i
O=C(O)/C=C\C(=O)Nc1ccc(N2CCN(c3ccc(Cl)cc3)CC2)cc1,i,-0.8,i,i,i
CCCSC1=C(C#N)C2(CCCCC2)C(C#N)=C(N)N1,i,-30.1,8*,i,i
CCn1c(C)c(C)c2cc(C(=O)Nc3cccc(Cl)c3)ccc21,i,-17.6,6*,i,i
COc1ccccc1NC(=O)CN1CCC(n2nnc3cc(F)ccc32)CC1,i,-10.5,i,i,i
N#Cc1c(NC(=O)CN2CCOCC2)oc(-c2ccccc2)c1-c1ccccc1,i,-11.1,i,i,i
CC1Sc2ccc(S(=O)(=O)N3CCC(C(=O)NCc4ccc(Cl)cc4)CC3)cc2NC1=O (stereo unspecified),i,-2.7,i,i,i
O=[N+]([O-])c1ccc2nc(/C=C/c3ccc(Cl)cc3)[nH]c2c1,i,-13.8,11*,i,i
COc1ccc(CCC(=O)OCC(=O)NCc2ccc(OC)c(OC)c2)cc1OC,/,/,/,/,i
CC(=O)NC(Cc1c[nH]c2ccccc12)C(=O)N1CCN(S(=O)(=O)c2ccccc2)CC1 (stereo unspecified),/,/,/,/,i
Fc1cccc(/C=N/NC(=S)Nc2ccccc2Cl)c1,i,6.8*,i,i,i
O=C(/C=C/c1ccc([N+](=O)[O-])cc1)/C=C/c1ccco1,i,-5.4,8*,i,i
COc1c(CC=C(C)C)cc(C2CC(=O)c3c(O)cc(O)cc3O2)cc1CC=C(C)C (stereo unspecified),i,-13.2,8*,i,i
CC(/C=C1\SC(=S)N(c2ccc(C(=O)O)cc2)C1=O)=C\c1ccccc1,i,5.1*,i,i,i
Cc1c(Cl)c([N+](=O)[O-])nn1CC(=O)NCc1cccs1,i,4.8*,i,i,i
O=C1C(Nc2ccccc2)=C(N2CCCCC2)C(=O)c2ccccc21,i,-6.6,i,i,i
N#Cc1c(NC(=O)CSc2n[nH]c(Cc3ccccc3)n2)oc(-c2ccccc2)c1-c1ccccc1,i,-7.2,9*,i,i
CC(C)(C)c1ccc(-n2ncc3c2CCCC3NC(=O)c2cnccn2)cc1 (stereo unspecified),i,-14.2,i,i,i
Cc1cc(C=C2C(=O)c3ccccc3C2=O)c(C)n1-c1ccc(Cl)cc1,i,-8.6,i,-7*,i
CC(=O)c1ccc(NC(=O)C(C)N(C)CC(=O)Nc2ccc(N3CCOCC3)cc2)cc1 (stereo unspecified),i,4.6*,i,i,i
CCC(C)C(NC(=O)c1ccccc1NC(=O)c1ccc(OC)cc1)C(=O)NCCCn1ccnc1 (stereo unspecified),i,-8.3,i,i,i
Cc1cc(Cl)n2c(nc3ccccc32)c1C#N,i,-29.8,6*,i,i
Cn1c(Sc2ccccc2Cl)c(C=O)c2ccccc21,i,-13.2,11*,i,i
CCC(C)(C(=O)NC1CCCC1)N(C(=O)Cc1cccs1)c1c(C)n(C)n(-c2ccccc2)c1=O (stereo unspecified),i,-37.9,10*,i,i
SMILES,KCNQ1 pot,hERG rescue,KCNQ1 inh,KCNK9 inh,KCNK3 block
Cc1ccc2cc(/C=C3\N=C(c4ccccc4)OC3=O)c(N3CCOCC3)nc2c1,i,-35.7,8*,i,/
O=C(CCn1c(=O)oc2ccccc21)N1CCN(c2ccccc2F)CC1,i,5.3*,i,i,i
O=C(N/N=C/c1cc([N+](=O)[O-])ccc1Cl)c1cc(-c2ccccc2)nc2ccccc12,i,-11.7,i,i,i
CCN(CC)CCn1c2c(c(SCC(=O)Nc3ccc4c(c3)OCCO4)nc1=O)CCCC2,i,-13.4,i,i,i
CCN1C[C@@H]2[C@@H]3C(=O)N(Cc4ccccc4)C(=O)[C@@H]3[C@](CC)(C(=O)OC)N2C1=NC,/,/,/,/,i
CC(C)N(C(=O)CSc1ccc(S(=O)(=O)N2CCCCC2)cn1)c1ccccc1,/,/,/,/,i
CCCOc1ccc(NC(=O)CC2C(=O)N(Cc3ccccc3)C(=S)N2Cc2cccs2)cc1 (stereo unspecified),i,-15.3,6*,i,i
CCOc1ccccc1NC(=O)CCS(=O)(=O)c1ccc(Br)cc1,i,-4.2,i,i,i
CCn1c2ccccc2c2cc(/C=N/NC(=O)c3ccccc3)ccc21,i,6.4*,i,i,i
COc1ccc(CCN2C(=NC(=O)C(C)C)SC3CS(=O)(=O)CC32)cc1 (stereo unspecified),i,-4.5,i,i,i
CSc1nc(SCC(=O)O)c2sc3nc(-c4ccccc4)c4c(c3c2n1)CCC4,10*,-12.7,i,i,i
CCCc1[nH]nc2c1C(c1cccc(OC(=O)c3ccco3)c1)C(C#N)=C(N)O2 (stereo unspecified),i,4.6*,i,i,i
CCCCCCn1c(N2CCN(c3cccc(Cl)c3)CC2)nc2c1c(=O)[nH]c(=O)n2C,i,-3.3,i,-7.61*,i
Cc1nc(SC(C)C(=O)c2c(N)n(C)c(=O)n(C)c2=O)c2c(C)c(C)sc2n1 (stereo unspecified),14*,-5.8,i,i,i
COc1cc2cc(C(=O)N3CCC(Cc4ccccc4)CC3)[nH]c2cc1OC,i,-0.1,i,i,i
CCOC(=O)c1ccccc1NC(=O)c1cn(-c2ccc(C)c(C)c2)c(=O)c2ccccc12,i,-25.0,i,i,i
COc1ncnc(-c2ccccc2)c1-c1ccccc1,i,-9.6,i,i,i
C/C(=N\NC(=O)c1nn(C)c(C)c1Br)c1ccc(NC(=O)c2ccoc2C)cc1,i,-5.5,i,-7.9*,i
COc1nc(-c2ccccc2)cc(C(F)(F)F)n1,i,4.7*,i,i,i
CCc1ccc(OCC(=O)Nc2ccncc2)c(Br)c1,i,-8.1,i,i,i
CCOC(=O)C1=CNS(=O)(=O)NC1c1ccc(C)cc1 (stereo unspecified),/,/,/,/,i
COc1ccc(CCNC(=S)NC(=O)c2cccc([N+](=O)[O-])c2)cc1OC,i,-10.7,i,i,i
O=C(Cc1n[nH]c(=O)c2ccccc12)OCC(=O)c1ccc(OC(F)F)cc1OC(F)F,i,-10.5,i,i,i
Cc1cc(=O)oc2cc(OC(C(=O)O)c3ccccc3)ccc12 (stereo unspecified),i,6.7*,i,i,i

# Source: PubChem BioAssay (Johns Hopkins Ion Channel Center)
